# This excerpt belongs to a sample that is enriched for hits.
# TNAP act DEA: human TNAP activation, intermediate phosphate acceptor. purified TNAP, CDP-star luminescence, 100 mM DEA, 30 min; hits give high values; scale: 0 levamisole-inhibited, 1 vehicle-only enzyme. activation factor at 20 µM. 64,000 tested, under 10 active;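 active = activation factor of at least 2 at 20 µM, relative to controls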
# Ecoli tolC: growth inhibitors of E. coli BW25113 tolC mutant; AID 573; 65,000 compounds, 2.2% hits; growth inhibition, % at 10 µM (by protocol); OD615;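 active = growth inhibition at or above a cutoff equal to the mean over every tested compound plus 3 SD, cut at about 60% in these data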;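 also: growth measured after 20 h incubation at 37 °C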
#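 Test system: tolC-deleted E. coli BW25113; medium: LB with kanamycin 50 µg/mL; compound: single-point testing at 10 µM; incubation: 20 h compound exposure of bacteria at 37 °C; signal: OD at 615 nm; evaluation: growth inhibition in percent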
# BAP1 block: blocks human BAP1 ubiquitin-AMC hydrolysis; Q92560; recombinant BAP1, Ub-AMC hydrolysis fluorescence kinetic; hits give low values; calls only at 20 µM; 72,000 compounds, 0.48% hits; AID 436;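 active = activity remaining at or below 50% of control, provided the compound also passes the data quality filters; inactive = the rest, including low values that fail the filters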;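 also: 100% = DMSO wells rate and 0% = substrate alone blank rate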
# Target sequence (Q92560 whole entry, looked up): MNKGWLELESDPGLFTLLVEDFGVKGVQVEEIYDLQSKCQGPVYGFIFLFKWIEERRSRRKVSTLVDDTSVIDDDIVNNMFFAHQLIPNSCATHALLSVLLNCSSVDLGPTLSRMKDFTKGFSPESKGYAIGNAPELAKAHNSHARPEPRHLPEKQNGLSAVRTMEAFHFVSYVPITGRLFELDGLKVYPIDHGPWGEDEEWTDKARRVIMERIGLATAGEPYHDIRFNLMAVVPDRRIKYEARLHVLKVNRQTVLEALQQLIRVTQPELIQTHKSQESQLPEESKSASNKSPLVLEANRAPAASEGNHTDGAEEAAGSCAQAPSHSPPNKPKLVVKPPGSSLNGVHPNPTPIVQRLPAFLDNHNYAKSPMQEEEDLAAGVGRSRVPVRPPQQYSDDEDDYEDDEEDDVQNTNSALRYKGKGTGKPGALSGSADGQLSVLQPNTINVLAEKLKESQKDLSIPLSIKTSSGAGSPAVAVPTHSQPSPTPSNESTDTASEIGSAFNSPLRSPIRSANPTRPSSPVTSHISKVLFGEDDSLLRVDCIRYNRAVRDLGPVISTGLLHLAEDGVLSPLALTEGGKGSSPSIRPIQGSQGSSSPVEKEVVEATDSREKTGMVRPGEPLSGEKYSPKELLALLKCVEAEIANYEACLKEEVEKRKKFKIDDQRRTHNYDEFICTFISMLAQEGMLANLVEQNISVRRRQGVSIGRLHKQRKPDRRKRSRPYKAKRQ
# Ecoli WT expand: E. coli BW25113 growth inhibition, expanded screen. OD600 absorbance. growth inhibition, % at 100 µM. 98,000 compounds, 0.15% hits. AID 710;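 active = growth inhibition above about 50% at one test dose, limit read from the data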;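 also: growth measured after 20 h incubation at 37 °C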
# WNV protease inh: WNV NS2B-NS3 proteinase inhibition; AID 577; WNV NS2B-NS3 protease, fluorogenic substrate Ex360/Em465; hits give low values; 65,000 compounds, 0.18% hits; z-score (concentration not given with the values); in the data active = z-score below about -3
# BAP1 inh conf: confirmation of human BAP1 enzyme inhibitors; shares compounds with BAP1 block; purified BAP1, Ub-ethyl ester hydrolysis, HPLC; hits give low values; % of control activity, % at 20 µM; 310 compounds, 8% hits;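 active = percent of control activity at or below 60%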
# Starred values were filed as active, the others as inactive; i = inactive; . = not tested or not shown; + = active, no number.
SMILES,TNAP act DEA,Ecoli tolC,BAP1 block,Ecoli WT expand,WNV protease inh,BAP1 inh conf
CCC(C)NC(=O)c1nn2c(c1Br)NC(c1cccs1)CC2C(F)(F)F (configuration not stated),.,.,i,.,.,.
CCOC(=O)c1cnc(SCC(=O)Nc2nc(C)c(C)s2)nc1N,0.9,33,i,16,-0.77,.
COC(=O)c1ccc(NC(=O)c2ccccc2Cl)cc1,.,.,i,.,.,.
O=C(Nc1nc(-c2nc3ccccc3s2)cs1)c1ccc(S(=O)(=O)N2CCOCC2)cc1,0.9,21,+,-6,0.88,109
COC(=O)c1cc2oc(C)cc2n1CC(=O)N(C)c1ccccc1,0.9,3,i,4,-2.1,.
Cc1sc2nc(CN3CCOCC3)nc(N3CCC(C(N)=O)CC3)c2c1C,0.9,-7,i,.,-1.2,129
O=C(CSc1nnc(-c2c[nH]c3ccccc23)o1)N1c2ccccc2CCc2ccccc21,1,20,+,-16,2.2,94
O=C(Nc1ccccc1N1CCCCC1)c1cccs1,1,100*,i,-6,1.3,.
O=C(COc1ccccc1)Nc1ccccc1N1CCN(c2ccccc2)CC1,0.9,-8,i,-2,0.72,.
CCCCCC(=O)Nc1ccccc1N1CCN(c2ccccc2)CC1,0.9,68*,i,-3,-1.4,.
O=C(O)C1=CC(=C(c2ccc(O)c(C(=O)O)c2)c2ccc(O)c(C(=O)O)c2)C=CC1=O,.,.,+,.,.,.
Cc1ccc2cc(CN(Cc3ccc(F)cc3)Cc3nnnn3C3CCCC3)c(=O)[nH]c2c1,0.9,66*,+,-12,-0.16,86
CCC(c1nnnn1C1CCCC1)N(Cc1cccs1)Cc1cc2cc(C)ccc2[nH]c1=O (configuration not stated),0.9,17,+,-11,-0.93,76
COc1ccccc1NC1=C(Cl)C(=O)N(c2cccc(C)c2C)C1=O,.,.,i,.,.,.
COc1ccc(-n2c(SCC(=O)Nc3ccc4c(c3)OCO4)nc3c(c2=O)SCC3)cc1,0.9,11,+,-10,0.51,105
CCC(C)(C)n1nnnc1CN(Cc1cc2cc(OC)ccc2[nH]c1=O)C1CCCC1,0.9,15,+,2,-0.66,130
CCOC(=O)C1Cn2c(nc3c(c2=O)C2(CCCC2)Cc2ccccc2-3)S1 (configuration not stated),0.9,17,+,-6,0.65,97
O=C(CSc1nc2c(c(=O)n1-c1ccc(Cl)cc1)SCC2)Nc1ccc2c(c1)OCCO2,0.9,4,+,-9,-2.4,49*
Cc1ccc(F)cc1NC(=O)C(Cc1ccc([N+](=O)[O-])cc1)N1C(=O)c2ccccc2C1=O (configuration not stated),.,.,i,.,.,.
CCOc1cc(CNCCO)cc(Br)c1OCc1cccs1,.,.,.,11,.,.
Cc1ccccc1N1CCN(c2ncnc3c2cnn3Cc2ccc(Cl)cc2)CC1,1,24,+,-15,-0.46,140
Cc1cc(O)c(/C=N/Nc2cccc(Cl)c2)c(=O)o1,.,.,.,16,.,.
COc1ccccc1N1CCN(C(=O)c2sc3nc(-c4ccccc4)cn3c2C)CC1,.,33,i,-13,-0.9,.
CCn1c(=O)c2cc(C(=O)N3CCOCC3)sc2c2ccccc21,0.9,2,+,1,-1,83
C=CCn1c(SCC(=O)OC)nc2sc3c(c2c1=O)CCN(C)C3,0.9,-2,i,5,-7.4*,.
SMILES,TNAP act DEA,Ecoli tolC,BAP1 block,Ecoli WT expand,WNV protease inh,BAP1 inh conf
CC1(C)CNC(=O)c2sc(N3CCOCC3)nc2C1,0.9,4,i,7,-0.07,.
COc1cc(OC)nc(NC(=O)CSc2nc3ccccc3o2)n1,0.9,-14,+,-2,0.04,84
COc1cc(NC(=O)c2cc3ccccc3o2)c(OC)cc1Br,0.9,6,+,-9,1.8,134
c1ccc(Cn2c(-c3ccco3)nc3nc4ccccc4nc32)cc1,0.8,6,.,-7,-0.56,.
COc1ccc2oc(=Nc3cccc(C#N)c3)c(C(=O)Nc3ccccc3)cc2c1,.,.,i,.,.,.
CCc1nc(N2CCCC(C)C2)c2oc3ccccc3c2n1 (configuration not stated),0.9,100*,+,10,-0.45,93
Cc1ccc2cc(CN(Cc3ccccc3)Cc3nnnn3C3CCCC3)c(=O)[nH]c2c1,0.9,73*,+,-18,-0.2,90
CCS(=O)(=O)N1Cc2ccccc2CC1C(=O)OCC(=O)Nc1ccc(C)cc1 (configuration not stated),0.9,7,i,2,-0.98,.
